Data on 21 compounds can be found in ChEMBL document CHEMBL1132924, “Molecular determinants of MAO selectivity in a series of indolylmethylamine derivatives: biological activities, 3D-QSAR/CoMFA analysis, and computational simulation of ligand recognition” (J Med Chem, 2000).

A word on the Ki: it is a measure of affinity in units of concentration, obtained from inhibition or displacement.

Experiment [1] concerns the target T1, Amine oxidase [flavin-containing] A (Rattus norvegicus, UniProt P21396).
T1 sequence (P21396 whole entry): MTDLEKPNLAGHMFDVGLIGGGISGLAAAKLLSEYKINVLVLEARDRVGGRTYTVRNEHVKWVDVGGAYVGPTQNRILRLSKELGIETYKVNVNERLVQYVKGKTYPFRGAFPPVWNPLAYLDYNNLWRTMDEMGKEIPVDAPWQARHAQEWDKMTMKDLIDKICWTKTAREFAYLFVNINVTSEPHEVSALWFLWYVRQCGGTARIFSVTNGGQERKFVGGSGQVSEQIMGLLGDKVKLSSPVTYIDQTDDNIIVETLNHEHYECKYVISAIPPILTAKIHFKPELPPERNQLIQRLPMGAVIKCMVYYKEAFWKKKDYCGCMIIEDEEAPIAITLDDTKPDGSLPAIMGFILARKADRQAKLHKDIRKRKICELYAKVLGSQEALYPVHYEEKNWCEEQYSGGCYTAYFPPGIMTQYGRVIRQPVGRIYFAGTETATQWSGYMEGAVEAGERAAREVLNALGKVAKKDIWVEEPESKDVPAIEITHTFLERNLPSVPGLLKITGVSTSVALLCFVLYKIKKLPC
The experiment in a line: (§1) Inhibitory activity against Monoamine oxidase A. A digest of the protocol: (§2)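 Rat liver mitochondrial fraction (male Sprague-Dawley, 200-250 g), homogenised in 50 mM potassium phosphate pH 7.2. Kynuramine 40 µM as substrate with MAO-B activity blocked beforehand by L-deprenyl, product read at 324 nm. Ki for reversible complex formation obtained by direct analysis of spectrophotometric reaction progress curves over varying inhibitor concentrations.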

The target of experiment [2] is T1, Amine oxidase [flavin-containing] A. The description is as §1. A digest of the protocol:
as §2
The source holds these as a separate data set.

Experiment [3] deals with T2, Amine oxidase [flavin-containing] B (Rattus norvegicus, UniProt P19643).
T2 sequence (P19643 whole entry): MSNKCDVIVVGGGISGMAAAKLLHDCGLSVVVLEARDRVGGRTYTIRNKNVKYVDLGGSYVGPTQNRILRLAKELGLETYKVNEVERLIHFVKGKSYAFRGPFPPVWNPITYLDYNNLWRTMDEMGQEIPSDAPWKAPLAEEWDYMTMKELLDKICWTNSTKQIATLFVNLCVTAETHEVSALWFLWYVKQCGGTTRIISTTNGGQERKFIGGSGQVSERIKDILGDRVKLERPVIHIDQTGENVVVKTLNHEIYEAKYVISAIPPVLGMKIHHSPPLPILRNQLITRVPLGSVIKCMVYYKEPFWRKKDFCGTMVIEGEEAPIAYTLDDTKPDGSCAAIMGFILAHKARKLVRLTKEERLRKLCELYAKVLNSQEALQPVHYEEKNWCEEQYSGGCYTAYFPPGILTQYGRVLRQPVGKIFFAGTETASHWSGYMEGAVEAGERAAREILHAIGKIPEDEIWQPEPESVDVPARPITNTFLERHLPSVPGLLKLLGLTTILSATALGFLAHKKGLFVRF
The experiment is described as follows: (§3) Inhibitory activity against Monoamine oxidase B. A digest of the protocol: (§4)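 Enzyme is a mitochondrial fraction from livers of male Sprague-Dawley rats (200-250 g), homogenised in 50 mM potassium phosphate pH 7.2. Activity followed at 37 °C with 333 µM benzylamine, product appearance read at 250 nm. Ki for reversible complex formation came from direct fitting of progress curves recorded at varying inhibitor concentrations.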

For experiment [4], the target named is T2, Amine oxidase [flavin-containing] B. The experiment is described as §3. A digest of the protocol:
as §4
The source holds these as a separate data set.

In the case of `C#CCN(C)Cc1cc2ccccc2n1C`, the figures for the Ki in experiment [1], in experiment [2] and in experiment [3] were 0.000302 µM, 0.0003 µM and 0.003 µM, respectively.
As for `CC#CCN(C)Cc1cc2cc(O)ccc2n1C`, the values for the Ki in experiment [1], in experiment [2] and in experiment [3] were 0.00575 µM, 0.0057 µM and 8.8 µM, respectively.
As to `CC#CCN(C)Cc1cc2ccccc2n1C`, the Ki in experiment [1] is 0.00427 µM; in experiment [2] it was 0.0043 µM; in experiment [3], 0.03 µM.
Regarding `C#CCN(C)Cc1cn(Cc2ccccc2)c2ccccc12`, the Ki in experiment [1] was 158 µM; in experiment [2], 160 µM; in experiment [3], 476 µM.
The like results for `CNCc1cn(Cc2ccccc2)c2ccccc12` were, in that order, 166 µM, 167 µM and 338 µM.
Take `C#CCNCc1cc2cc(O)ccc2n1C`: the values for the Ki in experiment [1], in experiment [2] and in experiment [3] were 3.98 µM, 4 µM and 8.9 µM, respectively.
With `CC#CCNCc1cc2cc(OCc3ccccc3)ccc2[nH]1`, the Ki was 15.1 µM in experiment [1] and 0.015 µM in experiment [3].
Turning to `CC#CCN(C)Cc1cc2cc(OC)ccc2n1C`, the figures for the Ki in experiment [1], in experiment [2] and in experiment [3] were 0.00141 µM, 0.0014 µM and 0.37 µM, respectively.
As for `CCNCc1cn(Cc2ccccc2)c2ccccc12`, the Ki was 263 µM in experiment [1], 262 µM in experiment [2] and 429 µM in experiment [3].
`C#CCNCc1cc2cc(OCc3ccccc3)ccc2[nH]1`: the figures for the Ki in experiment [2] and in experiment [3] were 0.79 µM and 0.00075 µM, respectively.
As to `c1ccc(CNCc2cc3ccccc3[nH]2)cc1`, the values for the Ki in experiment [1], in experiment [2] and in experiment [3] were 87.1 µM, 87 µM and 159 µM, respectively.
The like results for `C#CCN(C)Cc1cc2cc(O)ccc2n1C` were, in that order, 0.00398 µM, 0.004 µM and 0.82 µM.
For `C#CCN(Cc1ccccc1)Cc1cn(Cc2ccccc2)c2ccccc12`, the Ki in experiment [2] is above 1000 µM; in experiment [3], 260 µM.
With `C#CCNCc1cc2ccccc2n1C`, the Ki in experiment [1] was 0.24 µM; in experiment [2], 0.24 µM; in experiment [3] it was 3.83 µM.
Take `CC(C)NCc1cn(Cc2ccccc2)c2ccccc12`: the Ki in experiment [1] was 132 µM; in experiment [2], 133 µM; in experiment [3] it was 438 µM.
The like results for `C#CCN(Cc1ccccc1)Cc1cc2ccccc2n1C` were, in that order, 10 µM, 10 µM and 60 µM.
Consider `Cn1c(CNCc2ccccc2)cc2ccccc21`, for which the Ki in experiment [1] was 33.9 µM; in experiment [2] it was 34 µM; in experiment [3], 48 µM.
Turning to `C#CCN(C)Cc1cc2cc(OC)ccc2n1C`, the Ki in experiment [1] is 0.00151 µM; in experiment [2], 0.0015 µM; in experiment [4] it was 0.0575 µM; in experiment [3], 0.03 µM.
Regarding `C#CCNCc1cc2cc(OC)ccc2n1C`, the values for the Ki in experiment [1], in experiment [2] and in experiment [3] were 0.000813 µM, 0.0008 µM and 0.004 µM, respectively.
The like results for `c1ccc(CNCc2cn(Cc3ccccc3)c3ccccc23)cc1` were, in that order, 245 µM, 244 µM and 362 µM.
With `CC#CCN(Cc1ccccc1)Cc1cc2ccccc2n1C`, the values for the Ki in experiment [2] and in experiment [3] were above 1000 µM and 50 µM, respectively.
